# Reference: ChEMBL document CHEMBL4699586, “Synthesis and biological evaluation of NQO1-activated prodrugs of podophyllotoxin as antitumor agents” (Bioorg Med Chem, 2020)
# Activity calls are given as the source filed them. The rule behind the calls is not given here.
# Columns and labels:
# [1] = test system: A549; assay: Cytotoxicity against human A549 cells overexpressing NQO1 assessed as reduction in cell viability incubated for 48 hrs by MTT assay; assay type: functional, cell-based; details: A549, 48 h
# Method in brief: (§1)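 Cell lines A549, HepG2, hypoxic A549/Hyp and HepG2/Hyp, taxol-resistant A549/T, and normal LO2. Log-phase cells allowed to adhere in 96-well plates, then exposed to compound for 48 h. MTT added for 2–3 h. Formazan dissolved in DMSO and absorbance read at 570 nm; IC50 derived.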
# [2] = test system: HepG2; assay: Cytotoxicity against hypoxia-induced human HepG2 cells assessed as reduction in cell viability incubated for 48 hrs by MTT assay; assay type: functional, cell-based; details: HepG2, 48 h; method in brief: as §1
# [3] = test system: HepG2; assay: Cytotoxicity against human HepG2 cells overexpressing NQO1 assessed as reduction in cell viability incubated for 48 hrs by MTT assay; assay type: functional, cell-based; details: HepG2, 48 h; method in brief: as §1
# [4] = test system: HepG2; assay: Induction of apoptosis in human HepG2 cells assessed as necrotic cells at 50 nM incubated for 24 hrs by annexin V-FITC and propidium iodide based flow cytometry analysis (reference value: 0.94 %); assay type: functional
# [5] = test system: L02; assay: Cytotoxicity against NQO1-deficient human L02 cells assessed as reduction in cell viability incubated for 48 hrs by MTT assay; assay type: cell-based; details: L02, 48 h; method in brief: as §1
# [6] = test system: HepG2; assay: Induction of apoptosis in human HepG2 cells assessed as late apoptotic cells at 50 nM incubated for 24 hrs by annexin V-FITC and propidium iodide based flow cytometry analysis (reference value: 1.56 %); assay type: functional
# [7] = test system: HepG2; assay: Induction of apoptosis in human HepG2 cells assessed as early apoptotic cells at 50 nM incubated for 24 hrs by annexin V-FITC and propidium iodide based flow cytometry analysis (reference value: 1.84 %); assay type: functional
# [8] = test system: A549; assay: Cytotoxicity against taxol-resistant human A549 cells assessed as reduction in cell viability incubated for 48 hrs by MTT assay; assay type: functional, cell-based; details: A549, 48 h; method in brief: as §1
# [9] = Toxicity in BALB/c mouse xenografted with human HepG2 cells assessed as animal death at 10 mg/kg, ip administered every other day for 17 consecutive days and measured on day 17; assay type: organism-based; details: in vivo, 408 h, time 17 day
# Method in brief: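 HepG2 s.c. xenografts in BALB/c nude mice, 6 per group. Compound given i.p. every other day for 17 days in 5% DMSO/40% PEG300/5% Tween-80/50% saline. Deaths recorded over the experimental period. Body weight monitored every 2 days.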
# [10] = test system: HepG2; assay: Induction of apoptosis in human HepG2 cells assessed as viable cells at 50 nM incubated for 24 hrs by annexin V-FITC and propidium iodide based flow cytometry analysis (reference value: 95.66 %); assay type: functional; details: read-out: Activity
# [11] = test system: A549; assay: Cytotoxicity against hypoxia-induced human A549 cells assessed as reduction in cell viability incubated for 48 hrs by MTT assay; assay type: functional, cell-based; details: A549, 48 h; method in brief: as §1
# [12] = organism: Sus scrofa; assay: Inhibition of porcine tubulin polymerization at 3 uM measured every 30 secs for 1 hr
# Method in brief: (§2)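 Commercial tubulin polymerization kit run per manufacturer; test agent at 3 μM with vehicle control, with or without added NQO1 depending on group; absorbance at 340 nm read every 30 s for 1 h to give polymerization/depolymerization kinetic curves.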
# [13] = molecular target: Tubulin (Homo sapiens) (UniProt P68371+Q9H4B7+P0DPH7+P68366+Q13509+Q71U36+P04350+Q3ZCM7+P07437+P68363+Q9BQE3+Q6PEY2+Q13885+Q9BVA1+Q9BUF5); assay: Inhibition of microtubule assembly in human HepG2 cells at 50 nM incubated for 48 hrs by immunofluorescence microscopic analysis; assay type: cell-based
# Method in brief: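 HepG2 seeded 12 h at 37 °C, 5% CO₂, then exposed 48 h alongside DMSO vehicle; methanol-fixed, permeabilized in 0.5% Triton X-100/PBS, α-tubulin primary antibody overnight at 4 °C, fluorescent secondary 1 h, DAPI nuclear counterstain; fluorescence microscopy imaging of microtubule networks.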
# [14] = molecular target: T1, NAD(P)H dehydrogenase [quinone] 1 (Homo sapiens, UniProt P15559); assay: Prodrug release assessed as recombinant NQO1 (unknown origin)-mediated podophyllotoxin formation at 20 uM measured after 30 mins in presence of NADPH by HRMS analysis; assay type: ADME; details: 0.5 h
# T1 sequence (P15559 whole entry, the tested form may be a part): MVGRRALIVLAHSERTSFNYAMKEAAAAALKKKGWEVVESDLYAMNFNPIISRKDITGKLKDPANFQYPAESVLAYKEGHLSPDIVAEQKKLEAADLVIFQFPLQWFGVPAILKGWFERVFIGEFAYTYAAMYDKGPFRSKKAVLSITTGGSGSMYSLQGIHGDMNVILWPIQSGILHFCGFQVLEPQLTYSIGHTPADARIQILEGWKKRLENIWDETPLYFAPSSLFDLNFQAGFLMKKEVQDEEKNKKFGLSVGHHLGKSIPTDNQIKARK
# Method in brief: (§3)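 Recombinant NQO1 (final 10 μg/mL) added to start reaction in 10 mM PBS with 2% Tween 80, 100 μM NADPH and 20 μM prodrug. Incubated at 37 °C, stopped with cold acetonitrile and centrifuged cold. Supernatant analysed by HRMS for release fragments.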
# [15] = molecular target: T1, NAD(P)H dehydrogenase [quinone] 1; assay: Prodrug release assessed as recombinant NQO1 (unknown origin)-mediated 6-hydroxy-4,4,5,7-tetramethylchroman-2-one formation formation at 20 uM measured after 30 mins in presence of NADPH by HRMS analysis; assay type: ADME; details: 0.5 h; method in brief: as §3
# [16] = Toxicity in BALB/c mouse xenografted with human HepG2 cells assessed as damage in liver at 5 to 10 mg/kg, ip administered every other day for 17 consecutive days and measured on day 17 by H&E staining based light microscopic analysis; assay type: organism-based; details: in vivo, 408 h, dose 5-10 mg/kg, time 17 day
# Method in brief: (§4)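 Six-week-old BALB/c nude mice carrying s.c. HepG2 tumours (5×10⁶ cells in PBS) randomized at 70–100 mm³, 6 per group; i.p. dosing every other day for 17 days in 5% DMSO/40% PEG300/5% Tween 80/50% saline; day-17 organs fixed in 4% paraformaldehyde, paraffin-embedded, H&E stained, light microscopy versus control.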
# [17] = Metabolic stability in rat plasma at 10 uM incubated for 9 hrs in presence of NADPH by HPLC analysis; assay type: ADME, cell-free
# Method in brief: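 Rat plasma deproteinized by vortexing and centrifugation (10000 rpm, 5 min); supernatant incubated with 10 μM substrate plus 2% Tween 80 at 37 °C for 0–540 min; after centrifugation, supernatant analysed by HPLC (UV 292 nm); run in triplicate.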
# [18] = Toxicity in BALB/c mouse xenografted with assessed as damage in heart at 5 to 10 mg/kg, ip administered every other day for 17 consecutive days and measured on day 17 by H&E staining based light microscopic analysis; assay type: organism-based; details: in vivo, 408 h, dose 5-10 mg/kg, time 17 day; method in brief: as §4
# [19] = Toxicity in BALB/c mouse xenografted with human HepG2 cells assessed as damage in lung at 5 to 10 mg/kg, ip administered every other day for 17 consecutive days and measured on day 17 by H&E staining based light microscopic analysis; assay type: organism-based; details: in vivo, 408 h, dose 5-10 mg/kg, time 17 day; method in brief: as §4
# [20] = Stability of the compound in PBS buffer at 10 uM at pH 5 to 9 incubated for 9 hrs in presence of NADPH by HPLC analysis; assay type: physicochemical; details: pH 5, 9 h
# Method in brief: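 No NQO1 present; 10 μM substrate with 100 μM NADPH in PBS containing 2% Tween 80 across pH values 5–9 at 37 °C; timed samples quenched with cold acetonitrile, centrifuged, and quantified by C18 HPLC with UV detection at 292 nm; triplicate.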
# [21] = Toxicity in BALB/c mouse xenografted with human HepG2 cells assessed as body weight reduction at 10 mg/kg, ip administered every other day for 17 consecutive days and measured on day 17; assay type: organism-based; details: in vivo, 408 h, time 17 day
# Method in brief: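 HepG2 xenografts in 6-week BALB/c nude mice (s.c., 5×10⁶ cells), grouped at 70–100 mm³, n=6; i.p. dosing every other day for 17 days in 5% DMSO/40% PEG300/5% Tween 80/50% saline vehicle; body weight recorded every 2 days.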
# [22] = organism: Sus scrofa; assay: Inhibition of porcine tubulin polymerization at 3 uM in presence of NQO1 and NADPH measured for 1 hr for every 30 sec; method in brief: as §2
# [23] = Toxicity in BALB/c mouse xenografted with human HepG2 cells assessed as damage in spleen at 5 to 10 mg/kg, ip administered every other day for 17 consecutive days and measured on day 17 by H&E staining based light microscopic analysis; assay type: organism-based; details: in vivo, 408 h, dose 5-10 mg/kg, time 17 day; method in brief: as §4
# [24] = Toxicity in BALB/c mouse xenografted with human HepG2 cells assessed as damage in kidney at 5 to 10 mg/kg, ip administered every other day for 17 consecutive days and measured on day 17 by H&E staining based light microscopic analysis; assay type: organism-based; details: in vivo, 408 h, dose 5-10 mg/kg, time 17 day; method in brief: as §4
# [25] = molecular target: T1, NAD(P)H dehydrogenase [quinone] 1; assay: Prodrug release assessed as recombinant NQO1 (unknown origin)-mediated N-(4-methylenecyclohexa-2,5-dienylidene)methanamine formation formation at 20 uM measured after 30 mins in presence of NADPH by HRMS analysis; assay type: ADME; details: 0.5 h; method in brief: as §3
# [26] = test system: HepG2; assay: Induction of cell cycle arrest in human HepG2 cells assessed as increase in cells accumulation at G2/M phase at 50 nM incubated for 24 hrs by propidium iodide based flow cytometry analysis relative to control; assay type: functional
# Method in brief: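 HepG2 plated in 12-well plates for 24 h, treated with compound (50 nM) for 24 h. Harvested, washed twice in cold PBS, held in 70% ethanol for 3 h. RNase A treatment 1 h at ambient temperature, then PI stain. Phase distribution by flow cytometry, compared with DMSO control.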
# [27] = Selectivity index, ratio of IC50 for NQO1-deficient human L02 cells to IC50 for human HepG2 cells overexpressing NQO1 incubated for 48 hrs by MTT assay
# Method in brief: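 IC50 in LO2 divided by IC50 in HepG2. Both from MTT after 48 h exposure, with absorbance read at 570 nm.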
# [28] = Metabolic stability in human liver S9 fraction at 10 uM incubated for 9 hrs in presence of NADPH by HPLC analysis; assay type: ADME, subcellular; details: s9, 9 h
# Method in brief: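 Pooled human liver S9 fraction (0.5 mg) in 10 mM PBS pH 7.4 with 2% Tween 80, substrate 10 μM, 37 °C; started with 100 μM NADPH, quenched with cold acetonitrile at 0–540 min; centrifuged supernatant analysed by HPLC, UV 292 nm; triplicate.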
# [29] = test system: HepG2; assay: Antitumor activity against human HepG2 cells xenografted in BALB/c nude mouse assessed as tumor growth suppression at 10 mg/kg, ip administered every other day for 17 consecutive days and measured on day 17 by caliper analysis relative to control; assay type: functional; details: 408 h, time 17 day, read-out: TGI
# Method in brief: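 BALB/c nude mice, 6 weeks old, given 5×10^6 HepG2 cells s.c. in sterile PBS. Randomized at tumour 70–100 mm³, 6 per group. Dosing i.p. every other day for 17 days in 5% DMSO/40% PEG300/5% Tween-80/50% saline; vehicle arm as control. Caliper volume every 2 days as V = AB²/2. Tumours excised and weighed on day 17; growth inhibition rate calculated.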
Structure (SMILES),IC50 [1] [nM],IC50 [2] [nM],IC50 [3] [nM],Activity [4] [%],IC50 [5] [nM],Activity [6] [%],Activity [7] [%],IC50 [8] [nM],viability at 0.05 µM [10] [%],IC50 [11] [nM],also measured
COc1cc([C@@H]2c3cc4c(cc3[C@H](O)[C@H]3COC(=O)[C@H]23)OCO4)cc(OC)c1OC [PODOFILOX],105,209,83,7.38,85,6.08,2.88,338,83.7,291,Activity [9]: Toxic
COc1cc([C@@H]2c3cc4c(cc3[C@@H](OC(=O)OCc3ccc(N(C)C(=O)CC(C)(C)C5=C(C)C(=O)C(C)=C(C)C5=O)cc3)[C@H]3COC(=O)[C@H]23)OCO4)cc(OC)c1OC,100,113,84,18.99,312,15.76,1.74,197,63.5,185,inhibition [12]: inactive; inhibition [13]: Active; Drug metabolism [14]: Metabolite_Detected; Drug metabolism [15]: Metabolite_Detected; Activity [16]: Non-Toxic; Stabilty [17]: Stable; Activity [18]: Non-Toxic; Activity [19]: Non-Toxic; Stabilty [20]: Stable; Activity [21]: Non-Toxic; inhibition [22]: Active; Activity [23]: Non-Toxic; Activity [24]: Non-Toxic; Drug metabolism [25]: Metabolite_Detected; Activity [26]: 27.3%; Ratio IC50 [27]: 3.72; Stabilty [28]: Stable; inhibition in vivo at 10 mg/kg [29]: 64%
COc1cc([C@@H]2c3cc4c(cc3[C@@H](OC(=O)CC(C)(C)C3=C(C)C(=O)C(C)=C(C)C3=O)[C@H]3COC(=O)[C@H]23)OCO4)cc(OC)c1OC,160,193,107,,228,,,302,,315,
COc1cc([C@@H]2c3cc4c(cc3[C@@H](OC(=O)OCc3ccc(NC(=O)CC(C)(C)C5=C(C)C(=O)C(C)=C(C)C5=O)cc3)[C@H]3COC(=O)[C@H]23)OCO4)cc(OC)c1OC,274,425,262,,452,,,574,,596,
